This passage reports Fall and SP results from ChEMBL document CHEMBL1121617, “Antihypertensive ureidopiperidines” (1980).

Test [1] deals with Rattus norvegicus. Nature of the test: The percent fall in systolic blood pressure at 1.5 / 4 hr after peroral administration of 50 mg/kg in DOCA/saline hypertensive rats at 24 hr; Non significant. The format is functional, organism-based. The arrangement: dose 50 mg/kg. To be noted: Artery, at 50 mg/kg.
Test [2] has as its system Rattus norvegicus. Nature of the test: Percent fall in systolic blood pressure at 1.5 / 4 hr after peroral administration of 50 mg/kg in DOCA/saline hypertensive rats at 6 h; Non significant. The format is functional, organism-based. Also on record: dose 50 mg/kg. To be noted: Artery, at 50 mg/kg.
For test [3], the system named is Rattus norvegicus. Briefly: Starting systolic blood pressure at dose of 50 mg/kg in rat. The format is functional, Artery. The essentials:
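Mean systolic blood pressure before dosing for each group of four DOCA/saline hypertensive rats given 50 mg/kg orally. It indicates how far hypertension was established.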

Test [4] deals with Rattus norvegicus. Briefly: The percent fall in systolic blood pressure at 1.5 / 4 h after peroral administration of 50 mg/kg in DOCA/saline hypertensive rats at 2 hr. In kind it is functional, Artery. As to conditions: route oral.
Test [5] relates to Rattus norvegicus. Briefly: The percent fall in systolic blood pressure at 1.5 / 4 hr after peroral administration of 50 mg/kg in DOCA/saline hypertensive rats at 2 hr; Non significant. The format is functional, organism-based. Also on record: dose 50 mg/kg. To be noted: Artery, at 50 mg/kg.

Molecules are shown by their SMILES.

For the molecule `O=C(NC(=O)c1ccccc1)NC1CCN(CCCC(=O)c2c[nH]c3ccccc23)CC1`, the values for the Fall entry in the test with Rattus norvegicus [1], in the test with Rattus norvegicus [2] and in the test with Rattus norvegicus [4] were “Not significant”, “Not significant” and 16%, respectively. In the test on Rattus norvegicus [3], this molecule displayed an SP of 187 mmHg.

With `O=C(NC1CCCCC1)NC1CCN(CC(O)C2COc3ccccc3O2)CC1` (stereo not given), the Fall result in the test on Rattus norvegicus [1] is “Not significant”; in the test with Rattus norvegicus [2], “Not significant”; in the test with Rattus norvegicus [4], 26%. Moreover, the SP in the test with Rattus norvegicus [3] amounted to 172 mmHg.

Turning to `CN(C(=O)NC(=O)c1ccccc1)C1CCN(CCc2c[nH]c3ccccc23)CC1`, the Fall result in the test on Rattus norvegicus [1] was “Not significant”; in the test with Rattus norvegicus [2] it was “Not significant”; in the test on Rattus norvegicus [4] it was 40%. The SP in the test on Rattus norvegicus [3] amounted to 186 mmHg.

Turning to `COc1ccc(C(=O)NC(=O)NC2CCN(CC(O)C3COc4ccccc4O3)CC2)cc1` (stereo not given), the Fall entry in the test with Rattus norvegicus [1], in the test on Rattus norvegicus [2] and in the test with Rattus norvegicus [5] was “Not significant” throughout. In addition, in the test with Rattus norvegicus [3], the SP amounted to 165 mmHg.

For `O=C(Nc1ccc(Cl)cc1)NC1CCN(CC(O)C2COc3ccccc3O2)CC1` (stereo not given), the Fall result in the test on Rattus norvegicus [1], in the test with Rattus norvegicus [2] and in the test on Rattus norvegicus [5] was “Not significant” in each case. In the test with Rattus norvegicus [3], this molecule displayed an SP of 178 mmHg.

As for `O=C(Nc1ccccc1)NC1CCN(CC(O)C2COc3ccccc3O2)CC1` (stereo in doubt; 31) [listing 1 of 2 here], in the test on Rattus norvegicus [3] (50 mg/kg), the SP amounted to 171 mmHg. The Fall in the test with Rattus norvegicus [4] was found to be 35%.

For `O=C(NC(=O)c1cccs1)NC1CCN(CCCC(=O)c2c[nH]c3ccccc23)CC1`, the Fall result in the test with Rattus norvegicus [1], in the test on Rattus norvegicus [2] and with Rattus norvegicus [5] was “Not significant” in each case. The same molecule displayed an SP in the test with Rattus norvegicus [3] of 181 mmHg.

Regarding `O=C(Nc1ccccc1)NC1CCN(CC(O)COc2cccc3ccccc23)CC1` (stereo not given), the Fall result in the test with Rattus norvegicus [1], with Rattus norvegicus [2] and in the test with Rattus norvegicus [5] was “Not significant” each time. In the test on Rattus norvegicus [3], this molecule returned an SP of 170 mmHg.

`CCN(C(=O)Nc1ccccc1)C1CCN(CCc2c[nH]c3ccccc23)CC1`: the Fall result in the test with Rattus norvegicus [1], with Rattus norvegicus [2] and with Rattus norvegicus [5] was “Not significant” in each case. In the test with Rattus norvegicus [3], this molecule yielded an SP of 170 mmHg.

Consider `O=C(NC(=O)c1ccccc1)NC1CCN(CC(O)C2COc3ccccc3O2)CC1` (stereo in doubt; 29) [listing 1 of 2 here], for which the Fall entry in the test with Rattus norvegicus [1], in the test on Rattus norvegicus [2] and in the test with Rattus norvegicus [5] was “Not significant” each time.

In the case of `O=C(NC(=S)NC1CCN(CCc2c[nH]c3ccccc23)CC1)c1ccccc1`, the Fall result in the test with Rattus norvegicus [1], in the test with Rattus norvegicus [2] and in the test with Rattus norvegicus [5] was “Not significant” each time. Further, in the test on Rattus norvegicus [3], the SP turned out to be 200 mmHg.

In the case of `CN(/C(S)=N/c1ccccc1)C1CCN(CCc2c[nH]c3ccccc23)CC1`, the Fall result with Rattus norvegicus [1], with Rattus norvegicus [2] and with Rattus norvegicus [5] was “Not significant” each time. The SP with Rattus norvegicus [3] is listed as 172 mmHg.

For `O=C(NC(=O)c1ccccc1)NC1CCN(CCCc2c[nH]c3ccccc23)CC1`, the Fall entry in the test on Rattus norvegicus [1], in the test with Rattus norvegicus [2] and with Rattus norvegicus [5] was “Not significant” in each case. In the test on Rattus norvegicus [3], this molecule came in with an SP of 191 mmHg.

For the molecule `O=C(NC(=O)c1ccc(F)cc1)NC1CCN(CC(O)C2COc3ccccc3O2)CC1` (stereo not given), the Fall entry in the test on Rattus norvegicus [1] is “Not significant”; in the test on Rattus norvegicus [2], “Not significant”; with Rattus norvegicus [4], 17%. The molecule further showed an SP in the test with Rattus norvegicus [3] of 183 mmHg.

With `N=C(NC(=O)c1ccccc1)NC1CCN(CCc2c[nH]c3ccccc23)CC1`, the Fall result with Rattus norvegicus [1], in the test on Rattus norvegicus [2] and in the test with Rattus norvegicus [5] was “Not significant” in each case. For the same molecule, the SP in the test on Rattus norvegicus [3] turned out to be 165 mmHg.

As to `O=C(NC(=O)c1cccs1)NC1CCN(CCCC(=O)c2ccccc2)CC1`, the Fall entry in the test on Rattus norvegicus [1] is “Not significant”; in the test with Rattus norvegicus [2], “Not significant”; in the test with Rattus norvegicus [4], 30%. In addition, the SP in the test on Rattus norvegicus [3] is reported as 190 mmHg.

As for `O=C(NC(=O)c1ccccc1)NC1CCN(CC(=O)C2COc3ccccc3O2)CC1` (stereo not given), the Fall entry in the test with Rattus norvegicus [1], in the test with Rattus norvegicus [2] and with Rattus norvegicus [5] was “Not significant” throughout. Besides, the SP in the test with Rattus norvegicus [3] was found to be 181 mmHg.

On to `O=C(NC1CCCCC1)NC1CCN(CCc2c[nH]c3ccccc23)CC1`, for which the Fall entry with Rattus norvegicus [1] is “Not significant”; with Rattus norvegicus [2], “Not significant”; in the test with Rattus norvegicus [4] it was 15%. In the test on Rattus norvegicus [3], this molecule returned an SP of 176 mmHg.

Take `O=C(NC(=O)c1ccccc1)NC1CCN(CC(O)c2ccccc2)CC1` (stereo not given): the Fall entry is “Not significant” with Rattus norvegicus [1], “Not significant” in the test on Rattus norvegicus [2] and 21% with Rattus norvegicus [4]. The same molecule showed an SP with Rattus norvegicus [3] of 182 mmHg.

Take `O=C(Nc1cccc(C(F)(F)F)c1)NC1CCN(CCCC(=O)c2ccccc2)CC1`: the Fall result in the test with Rattus norvegicus [1], in the test with Rattus norvegicus [2] and in the test with Rattus norvegicus [5] was “Not significant” in each case. Also, the SP in the test on Rattus norvegicus [3] was 177 mmHg.

Take `OC(CN1CCC(/N=C(\S)Nc2ccccc2)CC1)C1COc2ccccc2O1` (stereo not given): the Fall result with Rattus norvegicus [1] was “Not significant”; in the test on Rattus norvegicus [2], “Not significant”; in the test on Rattus norvegicus [4] it was 26%. Besides, the SP in the test on Rattus norvegicus [3] turned out to be 182 mmHg.

In the case of `O=C(Nc1ccccc1)NC1CCN(CC(O)C2COc3ccccc3O2)CC1` (stereo in doubt; 31) [listing 2 of 2 here], the Fall result in the test on Rattus norvegicus [1] and with Rattus norvegicus [2] was “Not significant” in each case.

As to `O=C(NC(=O)c1ccccc1)NC1CCN(CCc2ccccc2)CC1`, the Fall result in the test on Rattus norvegicus [1], in the test on Rattus norvegicus [2] and with Rattus norvegicus [5] was “Not significant” in each case. For the same molecule, in the test on Rattus norvegicus [3], the SP is listed as 180 mmHg.

Take `O=C(NC(=O)c1ccccc1)NC1CCN(CC(O)C2COc3ccccc3O2)CC1` (stereo in doubt; 28) [listing 1 of 2 here]: the Fall result with Rattus norvegicus [1], with Rattus norvegicus [2] and in the test with Rattus norvegicus [5] was “Not significant” in each case.

Turning to `O=C(Nc1ccccc1)NC1CCN(CCCC(=O)c2c[nH]c3ccccc23)CC1`, the Fall entry in the test on Rattus norvegicus [1], in the test with Rattus norvegicus [2] and in the test with Rattus norvegicus [5] was “Not significant” each time. This molecule displayed an SP with Rattus norvegicus [3] of 187 mmHg.

Take `O=C(NC(=S)NC1CCN(CC(O)C2COc3ccccc3O2)CC1)c1ccc(Cl)cc1` (stereo not given): the Fall result in the test on Rattus norvegicus [1], with Rattus norvegicus [2] and with Rattus norvegicus [5] was “Not significant” in each case. The same molecule returned an SP in the test with Rattus norvegicus [3] of 175 mmHg.

As for `O=C(NC(=O)c1ccccc1)NC1CCN(CC(=O)c2c[nH]c3ccccc23)CC1`, the Fall result in the test on Rattus norvegicus [1], with Rattus norvegicus [2] and in the test with Rattus norvegicus [5] was “Not significant” in each case. Besides, in the test on Rattus norvegicus [3], the SP was 178 mmHg.

On to `COc1ccc(C(=O)NC(=O)NC2CCN(CC(O)COc3ccccc3OC)CC2)cc1` (stereo not given), for which the Fall result in the test on Rattus norvegicus [1], in the test with Rattus norvegicus [2] and in the test on Rattus norvegicus [5] was “Not significant” each time. The SP in the test with Rattus norvegicus [3] worked out at 162 mmHg.

`COc1ccccc1OCC(O)CN1CCC(NC(=O)NC(=O)c2ccc(F)cc2)CC1` (stereo not given): the Fall result with Rattus norvegicus [1], in the test on Rattus norvegicus [2] and in the test on Rattus norvegicus [5] was “Not significant” in each case. In the test with Rattus norvegicus [3], the SP is 196 mmHg.

Consider `O=C(NC(=O)c1ccccc1)NC1CCN(CC(O)C2COc3ccccc3O2)CC1` (stereo in doubt; 29) [listing 2 of 2 here], for which the SP with Rattus norvegicus [3] (50 mg/kg) came out at 178 mmHg.

Take `COc1ccc(NC(=O)NC2CCN(CC(O)C3COc4ccccc4O3)CC2)cc1` (stereo not given): the Fall entry in the test on Rattus norvegicus [1] was “Not significant”; with Rattus norvegicus [2], “Not significant”; in the test on Rattus norvegicus [4] it was 17%. The SP with Rattus norvegicus [3] was 190 mmHg.

Take `O=C(NC(=O)c1ccccc1)NC1CCN(CC(O)COc2cccc3ccccc23)CC1` (stereo not given): the Fall result in the test on Rattus norvegicus [1], with Rattus norvegicus [2] and in the test with Rattus norvegicus [5] was “Not significant” in each case. This molecule had an SP with Rattus norvegicus [3] of 185 mmHg.

As for `COc1ccccc1OCC(O)CN1CCC(NC(=O)NC(=O)c2ccccc2)CC1` (stereo not given), the figures for the Fall entry in the test with Rattus norvegicus [1], in the test with Rattus norvegicus [2] and in the test on Rattus norvegicus [4] were “Not significant”, “Not significant” and 17%, respectively. Besides, the SP in the test on Rattus norvegicus [3] is given as 189 mmHg.

Consider `O=C(NC(=O)c1ccccc1)NC1CCN(CC(=O)c2ccccc2)CC1`, for which the Fall entry with Rattus norvegicus [1] was “Not significant”; in the test with Rattus norvegicus [2], “Not significant”; in the test with Rattus norvegicus [4], -23%. This molecule also showed an SP in the test with Rattus norvegicus [3] of 166 mmHg.

Regarding `CC(=O)Nc1ccc(OCC(O)CN2CCC(NC(=O)NC(=O)c3ccccc3)CC2)cc1` (stereo not given), the Fall result in the test on Rattus norvegicus [1], in the test on Rattus norvegicus [2] and in the test with Rattus norvegicus [5] was “Not significant” in each case. The SP in the test on Rattus norvegicus [3] is given as 179 mmHg.

For the molecule `N/C(S)=N/C1CCN(CCc2c[nH]c3ccccc23)CC1`, the Fall result was “Not significant” in the test with Rattus norvegicus [1], “Not significant” with Rattus norvegicus [2] and 20% with Rattus norvegicus [4]. The same molecule showed an SP in the test with Rattus norvegicus [3] of 189 mmHg.

With `O=C(Nc1ccccc1)NC1CCN(CC(O)C2COc3ccccc3O2)CC1` (stereo in doubt; 30) [listing 1 of 2 here], the Fall entry in the test on Rattus norvegicus [1], with Rattus norvegicus [2] and in the test with Rattus norvegicus [5] was “Not significant” throughout.

Take `O=C(NC(=O)c1ccccc1)NC1CCN(CC(O)C2COc3ccccc3O2)CC1` (stereo in doubt; 28) [listing 2 of 2 here]: the SP in the test with Rattus norvegicus [3] (50 mg/kg) is 174 mmHg.

As for `O=C(Nc1ccccc1)NC1CCN(CC(O)C2COc3ccccc3O2)CC1` (stereo in doubt; 30) [listing 2 of 2 here], the SP in the test with Rattus norvegicus [3] (50 mg/kg) is given as 182 mmHg.
